Results from ChEMBL document CHEMBL1122160, “Structure--activity relationships of nogalamycin analogues” (1982).
Each block holds one compound with its values, some of them ahead of it.

Columns and labels:
L1210 [1] = assay: Micromolar concentration required to inhibit the growth of L1210 cells by 50% was determined; format: functional; conditions: Mus musculus, read-out: ID50 (the source's name)
L1210 [2] = assay: Micromolar concentration required to inhibit the growth of L1210 cells by 90% was determined; format: functional, Mus musculus
Mus musculus [3] = assay: […] percent increase in life span of mice injected intraperitoneally with P-388 leukemia after administration (33 mg/kg)/day; format: functional
In short: (§1)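 P-388 leukemia cells (10^6) implanted intraperitoneally in mice on day 0, following a standard National Cancer Institute protocol. Drug was given daily on days 1-9, or on days 1, 5 and 9 for some analogues. Dose level is as in each line.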

Mus musculus [4] = assay: Tested for antitumor activity in vivo and the weight change in grams for the tumor in mouse was determined; format: functional
In short: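 Mice received 10^6 P-388 leukemia cells intraperitoneally on day 0, following the standard NCI protocol. Drug was injected daily on days 1-9, or only on days 1, 5 and 9 for certain analogues.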

Mus musculus [5] = assay: […] percent increase in life span of mice injected intraperitoneally with P-388 leukemia after administration (12.5 mg/kg)/day; format: functional; in short: as §1
Mus musculus [6] = assay: […] percent increase in life span of mice injected intraperitoneally with P-388 leukemia after administration (5 mg/kg)/day; format: functional; in short: as §1
Mus musculus [7] = assay: […] percent increase in life span of mice injected intraperitoneally with P-388 leukemia after administration (1 mg/kg)/day; format: functional; in short: as §1
Mus musculus [8] = assay: […] percent increase in life span of mice injected intraperitoneally with P-388 leukemia after administration (400 mg/kg)/day; format: functional; in short: as §1
Mus musculus [9] = assay: […] percent increase in life span of mice injected intraperitoneally with P-388 leukemia after administration (50 mg/kg)/day; format: functional; in short: as §1
Mus musculus [10] = assay: […] percent increase in life span of mice injected intraperitoneally with P-388 leukemia after administration (40 mg/kg)/day; format: functional; in short: as §1
Mus musculus [11] = assay: […] percent increase in life span of mice injected intraperitoneally with P-388 leukemia after administration (10 mg/kg)/day; format: functional; in short: as §1
Mus musculus [12] = assay: In vivo percent increase in life span of mice injected intraperitoneally with P-388 leukemia after administration (25 mg/kg)/day
Mus musculus [13] = assay: […] percent increase in life span of mice injected intraperitoneally with P-388 leukemia after administration (20 mg/kg)/day; format: functional; in short: as §1
Mus musculus [14] = assay: […] percent increase in life span of mice injected intraperitoneally with P-388 leukemia after administration (16 mg/kg)/day; format: functional; in short: as §1
Mus musculus [15] = assay: […] percent increase in life span of mice injected intraperitoneally with P-388 leukemia after administration (6.25 mg/kg)/day; format: functional; in short: as §1
Mus musculus [16] = assay: […] percent increase in life span of mice injected intraperitoneally with P-388 leukemia after administration (8 mg/kg)/day; format: functional; in short: as §1
Mus musculus [17] = assay: […] percent increase in life span of mice injected intraperitoneally with P-388 leukemia after administration (100 mg/kg)/day; format: functional; in short: as §1
Mus musculus [18] = assay: […] percent increase in life span of mice injected intraperitoneally with P-388 leukemia after administration (1.25 mg/kg)/day; format: functional; in short: as §1

SMILES: CNC1C(O)C2Oc3c(cc(O)c4c3C(=O)c3cc5c(c(O)c3C4=O)C(OC3OC(C)C(OC)C(C)(OC)C3OC)CC(C)(O)C5)C(C)(O2)C1O (stereo not given)
IC50 (L1210 [1]): 0.88 µM | ID90 (L1210 [2]): >1 µM | ILS (Mus musculus [3]): 24% | Weight change (Mus musculus [4]): -0.6 g

SMILES: COC1CC(C)(O)Cc2cc3c(c(O)c21)C(=O)c1c(O)cc2c(c1C3=O)OC1OC2(C)C(O)C(N(C)C)C1O (stereo not given)
IC50 (L1210 [1]): 0.061 µM | ID90 (L1210 [2]): 0.13 µM | ILS (Mus musculus [5]): 197% | Weight change (Mus musculus [4]): -0.4 g

SMILES: CN(C)C1C(O)C2Oc3c(cc(O)c4c3C(=O)c3cc5c(c(O)c3C4=O)C(N=[N+]=[N-])CC(C)(O)C5)C(C)(O2)C1O (stereo not given)
IC50 (L1210 [1]): 0.83 µM | ID90 (L1210 [2]): 1.76 µM | ILS (Mus musculus [6]): 33% | Weight change (Mus musculus [4]): -0.3 g

SMILES: C=CCOC1CC(C)(O)Cc2cc3c(c(O)c21)C(=O)c1c(O)cc2c(c1C3=O)OC1OC2(C)C(O)C(N(C)C)C1O (stereo not given)
IC50 (L1210 [1]): 0.18 µM | ID90 (L1210 [2]): 0.53 µM | ILS (Mus musculus [6]): 25% | Weight change (Mus musculus [4]): 0.3 g

SMILES: COC(=O)[C@@H]1c2cc3c(c(O)c2[C@@H](O[C@@H]2O[C@@H](C)[C@H](OC)[C@@](C)(OC)[C@H]2OC)C[C@]1(C)O)C(=O)c1c(O)cc2c(c1C3=O)O[C@H]1O[C@@]2(C)[C@@H](O)[C@@H](N(C)C)[C@@H]1O
IC50 (L1210 [1]): 0.078 µM | ID90 (L1210 [2]): 0.18 µM | ILS (Mus musculus [7]): 49% | Weight change (Mus musculus [4]): -0.5 g

SMILES: CN(C)C1C(O)C2Oc3c(cc(O)c4c3C(=O)c3cc5c(c(O)c3C4=O)CCC(C)(O)C5C(=O)O)C(C)(O2)C1O (stereo not given)
IC50 (L1210 [1]): 5.6 µM | ID90 (L1210 [2]): 14.5 µM | ILS (Mus musculus [8]): -4% | Weight change (Mus musculus [4]): 0.2 g

SMILES: COC1C(C)OC(OC2CC(C)(O)Cc3cc4c(c(O)c32)C(=O)c2c(O)cc3c(c2C4=O)OC2OC3(C)C(OC(C)=O)C(N(C)C)C2OC(C)=O)C(OC)C1(C)OC (stereo not given)
IC50 (L1210 [1]): 0.076 µM | ID90 (L1210 [2]): 0.21 µM | ILS (Mus musculus [9]): 41% | Weight change (Mus musculus [4]): -0.6 g

SMILES: COCCNC1CC(C)(O)Cc2cc3c(c(O)c21)C(=O)c1c(O)cc2c(c1C3=O)OC1OC2(C)C(O)C(N(C)C)C1O (stereo not given)
IC50 (L1210 [1]): 1.04 µM | ID90 (L1210 [2]): 2.91 µM | ILS (Mus musculus [10]): 40% | Weight change (Mus musculus [4]): 0.2 g

SMILES: C#CCOC1CC(C)(O)Cc2cc3c(c(O)c21)C(=O)c1c(O)cc2c(c1C3=O)OC1OC2(C)C(O)C(N(C)C)C1O (stereo not given)
IC50 (L1210 [1]): 0.15 µM | ID90 (L1210 [2]): 0.32 µM | ILS (Mus musculus [11]): 41% | Weight change (Mus musculus [4]): -0.7 g

SMILES: CNC1C(O)C2Oc3c(cc(O)c4c3C(=O)c3cc5c(c(O)c3C4=O)C(OC3OC(C)C(OC)C(C)(OC)C3OC)CC(C)(O)C5C(=O)OC)C(C)(O2)C1O (stereo not given)
IC50 (L1210 [1]): 0.36 µM | ID90 (L1210 [2]): 0.9 µM | Weight change (Mus musculus [4]): -0.5 g | ILS (Mus musculus [12]): 59%

SMILES: COC1C(C)OC(OC2CC(C)(O)Cc3cc4c(c(O)c32)C(=O)c2c(O)cc3c(c2C4=O)OC2OC3(C)C(O)C(N(C)C)C2O)C(OC)C1(C)OC (stereo not given)
IC50 (L1210 [1]): 0.18 µM | ID90 (L1210 [2]): 0.27 µM | ILS (Mus musculus [6]): 93% | Weight change (Mus musculus [4]): -0.2 g

SMILES: COC(=O)C1c2cc3c(c(O)c2CCC1(C)O)C(=O)c1c(O)cc2c(c1C3=O)OC1OC2(C)C(O)C(N(C)C)C1O (stereo not given)
IC50 (L1210 [1]): 0.58 µM | ID90 (L1210 [2]): 1.51 µM | ILS (Mus musculus [9]): 27% | Weight change (Mus musculus [4]): -0.7 g

SMILES: COc1c2c(cc3c1C(OC)CC(C)(O)C3)C(=O)c1c3c(cc(O)c1C2=O)C1(C)OC(O3)C(O)C(N(C)C)C1O (stereo not given)
IC50 (L1210 [1]): 4.5 µM | ID90 (L1210 [2]): 9.7 µM | ILS (Mus musculus [13]): 25% | Weight change (Mus musculus [4]): 0.6 g

SMILES: COC1C(C)OC(OC2CC(C)(O)Cc3cc4c(c(OC(C)=O)c32)C(=O)c2c(O)cc3c(c2C4=O)OC2OC3(C)C(OC(C)=O)C(N(C)C)C2OC(C)=O)C(OC)C1(C)OC (stereo not given)
IC50 (L1210 [1]): 0.017 µM | ID90 (L1210 [2]): 0.041 µM | ILS (Mus musculus [13]): 37% | Weight change (Mus musculus [4]): -0.1 g

SMILES: CN(C)C1C(O)C2Oc3c(cc(O)c4c3C(=O)c3cc5c(c(O)c3C4=O)C(OCCBr)CC(C)(O)C5)C(C)(O2)C1O (stereo not given)
IC50 (L1210 [1]): 0.024 µM | ID90 (L1210 [2]): 0.071 µM | ILS (Mus musculus [14]): 60% | Weight change (Mus musculus [4]): -1.3 g

SMILES: COC(=O)C1c2cc3c(c(O)c2C(OC2OC(C)C(OC)C(C)(OC)C2OC)CC1(C)O)C(=O)c1c(O)cc2c(c1C3=O)OC1OC2(C)C(O)C(N(C)C=O)C1O (stereo not given)
IC50 (L1210 [1]): > 1 µM | ID90 (L1210 [2]): >1 µM | Weight change (Mus musculus [4]): -0.1 g | ILS (Mus musculus [12]): 12%

SMILES: COC(=O)C1c2cc3c(c(O)c2C(OC2OC(C)C(OC)C(C)(OC)C2OC)CC1(C)O)C(=O)c1c(O)cc2c(c1C3=O)OC1OC2(C)C(OC(C)=O)C(N(C)C)C1OC(C)=O (stereo not given)
IC50 (L1210 [1]): 0.069 µM | ID90 (L1210 [2]): 0.185 µM | ILS (Mus musculus [15]): 3% | Weight change (Mus musculus [4]): -0.3 g

SMILES: CSC1CC(C)(O)Cc2cc3c(c(O)c21)C(=O)c1c(O)cc2c(c1C3=O)OC1OC2(C)C(O)C(N(C)C)C1O (stereo not given)
IC50 (L1210 [1]): 0.13 µM | ID90 (L1210 [2]): 0.34 µM | ILS (Mus musculus [16]): 37% | Weight change (Mus musculus [4]): -3.1 g

SMILES: CN(C)C1C(O)C2Oc3c(cc(O)c4c3C(=O)c3cc5c(c(O)c3C4=O)CCC(C)(O)C5)C(C)(O2)C1O (stereo not given)
IC50 (L1210 [1]): 0.94 µM | ID90 (L1210 [2]): 1.76 µM | ILS (Mus musculus [17]): 21% | Weight change (Mus musculus [4]): -1.2 g

SMILES: CNC1C(O)C2Oc3c(cc(O)c4c3C(=O)c3cc5c(c(O)c3C4=O)C(OC)CC(C)(O)C5)C(C)(O2)C1O (stereo not given)
IC50 (L1210 [1]): 0.38 µM | ID90 (L1210 [2]): 0.11 µM | ILS (Mus musculus [18]): 73% | Weight change (Mus musculus [4]): -1.3 g

IC50 (L1210 [1]): 4.3 µM
SMILES: COC1CC(C)(O)Cc2cc3c(c(O)c21)C(=O)c1c(O)cc2c(c1C3=O)OC1OC2(C)C(O)C(N(C)C=O)C1O (stereo not given)
ID90 (L1210 [2]): >5 µM

SMILES: COC1C(C)OC(OC2CC(C)(O)Cc3cc4c(c(O)c32)C(=O)c2c(O)cc3c(c2C4=O)OC2OC3(C)C(O)C(N(C)C=O)C2O)C(OC)C1(C)OC (stereo not given)
IC50 (L1210 [1]): > 1 µM | ID90 (L1210 [2]): >1 µM | ILS (Mus musculus [9]): 0% | Weight change (Mus musculus [4]): 0.1 g

SMILES: CN(C)C1C(O)C2Oc3c(cc(O)c4c3C(=O)c3cc5c(c(O)c3C4=O)C(N)CC(C)(O)C5)C(C)(O2)C1O (stereo not given)
IC50 (L1210 [1]): 0.97 µM | ID90 (L1210 [2]): 2 µM | ILS (Mus musculus [10]): 47% | Weight change (Mus musculus [4]): 0.2 g
